Experimental data from publication PMC3701436 (Journal of medicinal chemistry, 2012).

What was measured:
hERG channels = hERG channels (Homo sapiens, UniProt Q12809); assay: hERG channel block; format: biochemical; details: at a concentration of 10 μM or below
[1] = test system: bacterial reverse mutation; assay: Non-GLP in vitro bacterial reverse mutation; format: cell-based
Caco-2 = Caco-2 bi-directional permeability assay; format: in vitro ADME
MeV RdRp = MeV RdRp (Measles virus, UniProt P12576); assay: Plasmid-based mini-replicon luciferase assay of RdRp activity in BSR-T7/5 cells; format: cell-based; details: 36 hours post-transfection; averages of three experiments
MeV RdRp, sequence (P12576 whole entry): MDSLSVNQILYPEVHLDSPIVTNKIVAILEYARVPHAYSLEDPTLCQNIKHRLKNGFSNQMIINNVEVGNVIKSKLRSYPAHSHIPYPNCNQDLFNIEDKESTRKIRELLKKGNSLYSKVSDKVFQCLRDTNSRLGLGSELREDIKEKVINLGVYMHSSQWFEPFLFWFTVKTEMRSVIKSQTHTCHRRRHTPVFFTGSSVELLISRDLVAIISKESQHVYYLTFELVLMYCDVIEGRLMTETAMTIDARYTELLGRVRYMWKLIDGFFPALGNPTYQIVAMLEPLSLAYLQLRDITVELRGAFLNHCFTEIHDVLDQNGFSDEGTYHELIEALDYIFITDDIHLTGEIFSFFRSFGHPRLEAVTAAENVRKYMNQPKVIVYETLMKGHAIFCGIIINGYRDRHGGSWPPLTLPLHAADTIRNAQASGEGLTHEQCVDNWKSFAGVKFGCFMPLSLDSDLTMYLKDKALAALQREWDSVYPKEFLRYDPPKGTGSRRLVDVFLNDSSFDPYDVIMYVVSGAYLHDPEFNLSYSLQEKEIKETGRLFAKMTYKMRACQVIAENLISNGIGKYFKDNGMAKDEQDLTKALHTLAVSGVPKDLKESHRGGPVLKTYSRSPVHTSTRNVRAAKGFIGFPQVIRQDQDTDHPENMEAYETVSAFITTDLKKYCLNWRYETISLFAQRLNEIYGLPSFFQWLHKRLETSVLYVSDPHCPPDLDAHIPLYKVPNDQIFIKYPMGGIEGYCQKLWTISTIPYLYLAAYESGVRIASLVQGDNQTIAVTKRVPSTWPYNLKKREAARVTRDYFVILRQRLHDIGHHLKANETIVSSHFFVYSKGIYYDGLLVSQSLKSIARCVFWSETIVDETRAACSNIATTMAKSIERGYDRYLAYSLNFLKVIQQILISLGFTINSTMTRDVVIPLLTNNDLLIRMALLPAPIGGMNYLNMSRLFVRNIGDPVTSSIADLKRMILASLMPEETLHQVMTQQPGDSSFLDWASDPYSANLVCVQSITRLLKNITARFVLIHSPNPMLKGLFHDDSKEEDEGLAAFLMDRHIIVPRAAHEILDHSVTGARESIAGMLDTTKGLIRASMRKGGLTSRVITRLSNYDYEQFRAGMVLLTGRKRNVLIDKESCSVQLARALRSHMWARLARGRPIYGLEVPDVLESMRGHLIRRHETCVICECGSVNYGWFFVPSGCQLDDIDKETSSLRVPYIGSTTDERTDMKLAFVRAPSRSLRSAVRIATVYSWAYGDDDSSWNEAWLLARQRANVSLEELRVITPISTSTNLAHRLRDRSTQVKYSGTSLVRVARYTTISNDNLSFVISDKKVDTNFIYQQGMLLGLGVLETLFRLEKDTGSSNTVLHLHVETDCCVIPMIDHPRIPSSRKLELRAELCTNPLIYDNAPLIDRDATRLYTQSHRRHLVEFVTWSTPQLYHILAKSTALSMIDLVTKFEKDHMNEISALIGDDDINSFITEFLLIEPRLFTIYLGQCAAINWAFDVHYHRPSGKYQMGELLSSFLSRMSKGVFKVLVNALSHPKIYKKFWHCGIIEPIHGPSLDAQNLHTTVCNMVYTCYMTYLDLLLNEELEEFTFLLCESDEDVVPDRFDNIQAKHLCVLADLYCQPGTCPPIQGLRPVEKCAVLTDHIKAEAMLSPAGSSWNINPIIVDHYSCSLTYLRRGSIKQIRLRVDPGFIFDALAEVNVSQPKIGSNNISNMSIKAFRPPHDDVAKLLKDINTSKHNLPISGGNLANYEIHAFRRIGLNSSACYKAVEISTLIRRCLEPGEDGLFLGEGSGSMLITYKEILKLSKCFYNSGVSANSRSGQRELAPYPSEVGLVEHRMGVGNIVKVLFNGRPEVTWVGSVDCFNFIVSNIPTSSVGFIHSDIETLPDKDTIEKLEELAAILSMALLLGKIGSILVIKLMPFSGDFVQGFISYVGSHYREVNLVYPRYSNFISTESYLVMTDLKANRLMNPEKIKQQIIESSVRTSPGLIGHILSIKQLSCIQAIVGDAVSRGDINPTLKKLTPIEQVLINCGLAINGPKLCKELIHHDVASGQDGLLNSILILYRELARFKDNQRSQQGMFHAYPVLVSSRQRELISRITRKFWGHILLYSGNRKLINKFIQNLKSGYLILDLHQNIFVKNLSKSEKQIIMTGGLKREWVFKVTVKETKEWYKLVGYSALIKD
MeV RdRp, sequence (P03422 whole entry, further chain): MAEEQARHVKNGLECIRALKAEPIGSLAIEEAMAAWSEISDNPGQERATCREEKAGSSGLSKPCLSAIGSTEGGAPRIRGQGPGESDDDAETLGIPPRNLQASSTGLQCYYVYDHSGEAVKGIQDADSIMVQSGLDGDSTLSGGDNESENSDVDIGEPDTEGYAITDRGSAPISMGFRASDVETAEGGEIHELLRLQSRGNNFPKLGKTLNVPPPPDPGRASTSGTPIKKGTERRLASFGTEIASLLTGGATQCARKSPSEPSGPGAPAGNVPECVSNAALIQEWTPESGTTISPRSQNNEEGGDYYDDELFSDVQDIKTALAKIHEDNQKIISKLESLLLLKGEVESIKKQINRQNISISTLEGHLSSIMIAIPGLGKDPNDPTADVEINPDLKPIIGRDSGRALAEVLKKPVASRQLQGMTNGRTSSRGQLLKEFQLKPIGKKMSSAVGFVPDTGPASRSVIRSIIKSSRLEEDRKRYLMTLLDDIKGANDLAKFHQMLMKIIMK
Procedure, shortened: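 BSR-T7/5 cells were transfected with plasmids encoding MeV L, N and P plus a firefly luciferase minigenome reporter, then incubated with a range of test compound concentrations or vehicle. Luciferase activity in cell lysates was read 36 h post-transfection and expressed relative to vehicle-treated samples. Dose-response inhibition curves were generated from the mean of three experiments ± SD.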

hERG channels, sequence (Q12809 whole entry): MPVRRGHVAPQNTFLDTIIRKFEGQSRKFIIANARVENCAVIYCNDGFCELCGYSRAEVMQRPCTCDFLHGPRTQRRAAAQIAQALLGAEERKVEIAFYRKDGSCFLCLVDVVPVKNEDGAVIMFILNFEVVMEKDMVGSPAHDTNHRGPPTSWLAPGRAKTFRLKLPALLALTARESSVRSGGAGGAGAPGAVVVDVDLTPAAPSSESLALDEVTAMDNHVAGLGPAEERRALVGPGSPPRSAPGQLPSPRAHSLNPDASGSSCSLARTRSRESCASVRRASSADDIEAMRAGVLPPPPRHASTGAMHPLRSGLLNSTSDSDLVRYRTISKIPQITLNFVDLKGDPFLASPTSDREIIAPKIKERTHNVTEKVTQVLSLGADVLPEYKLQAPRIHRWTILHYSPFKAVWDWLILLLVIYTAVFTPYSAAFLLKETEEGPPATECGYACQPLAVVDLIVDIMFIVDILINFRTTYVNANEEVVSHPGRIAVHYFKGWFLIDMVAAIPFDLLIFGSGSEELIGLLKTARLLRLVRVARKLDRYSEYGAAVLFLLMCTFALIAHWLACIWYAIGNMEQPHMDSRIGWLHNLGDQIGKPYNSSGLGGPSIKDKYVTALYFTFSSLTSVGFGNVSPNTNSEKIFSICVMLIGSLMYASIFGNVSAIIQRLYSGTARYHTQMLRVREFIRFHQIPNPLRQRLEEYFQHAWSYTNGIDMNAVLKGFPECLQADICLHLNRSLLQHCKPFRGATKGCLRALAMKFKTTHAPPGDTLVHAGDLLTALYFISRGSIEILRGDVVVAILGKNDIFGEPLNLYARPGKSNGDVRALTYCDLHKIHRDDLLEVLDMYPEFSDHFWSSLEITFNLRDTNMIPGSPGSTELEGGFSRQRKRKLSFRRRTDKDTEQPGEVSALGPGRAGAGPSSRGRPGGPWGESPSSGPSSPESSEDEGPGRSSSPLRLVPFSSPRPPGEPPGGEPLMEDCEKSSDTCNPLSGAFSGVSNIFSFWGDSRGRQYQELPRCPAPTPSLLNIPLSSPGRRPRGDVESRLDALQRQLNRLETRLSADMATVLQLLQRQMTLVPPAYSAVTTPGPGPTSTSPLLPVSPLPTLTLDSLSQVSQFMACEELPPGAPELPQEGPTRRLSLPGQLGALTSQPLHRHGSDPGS

In the case of `Cn1nc(C(F)(F)F)cc1C(=O)Nc1ccc(S(=O)(=O)N2CCCCC2)cc1` [Compound 2], the hERG channel block (hERG channels) is reported as “did not block”, the “mutagenicity (Ames)” value [1] is reported as “non-mutagenic” and the permeability (Caco-2) is reported as “high permeability”. The “inhibition of viral RdRp activity (relative luciferase activity)” value (MeV RdRp) was “dose-dependent inhibition”.

`Cn1nc(C(F)(F)F)cc1C(=O)Nc1ccc(S(=O)(=O)N2CCCC[C@H]2CCN2CCOCC2)cc1` [Compound 2o, (S)-1-methyl-N-(4-((2-(2-morpholinoethyl)piperidin-1-yl)sulfonyl)phenyl)-3-(trifluoromethyl)-1H-pyrazole-5-carboxamid] was tested, and the permeability (Caco-2) was “high permeability” and the “inhibition of viral RdRp activity (relative luciferase activity)” value (MeV RdRp) was “dose-dependent inhibition”.
